System: HEK-293T
Experiment: Multiplex assay against HEK293T;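 on Population Tubulin-Different-Phenotype (%): share of the cells with healthy nuclei that show this phenotype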
Type: toxicity, cell-based
Settings: human
In short: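 At seeding, live cells were stained with Hoechst33342, BioTracker Green Microtubule Cytoskeleton Dye, MitoTracker Red and Annexin V Alexa Fluor 680. After compound addition they were imaged on a CQ1 microscope at 37°C and 5% CO2, and CellPathfinder machine-learning gating sorted them into Hoechst high-intensity objects or normal cells, with normal cells further split into healthy, pyknosed or fragmented nuclei and pyknosed cells into mitotic or apoptotic. Tubulin, mitochondrial-mass and membrane-permeability phenotypes are given as per cents of cells with healthy nuclei.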

[1] = 12 h, 1 µM, compound concentration 1 uM, replicate 1
[2] = 12 h, 1 µM, compound concentration 1 uM, replicate 2
[3] = 12 h, 10 µM, compound concentration 10 uM, replicate 1
[4] = 12 h, 10 µM, compound concentration 10 uM, replicate 2
[5] = 24 h, 1 µM, compound concentration 1 uM, replicate 1
[6] = 24 h, 1 µM, compound concentration 1 uM, replicate 2
[7] = 24 h, 10 µM, compound concentration 10 uM, replicate 1
[8] = 24 h, 10 µM, compound concentration 10 uM, replicate 2
[9] = 48 h, 1 µM, compound concentration 1 uM, replicate 1
[10] = 48 h, 1 µM, compound concentration 1 uM, replicate 2
[11] = 48 h, 10 µM, compound concentration 10 uM, replicate 1
[12] = 48 h, 10 µM, compound concentration 10 uM, replicate 2

CC(C)c1cc(Nc2nc(N3CCC[C@H](N)C3)ncc2C(N)=O)cc(C(C)C)n1
Population Apoptotic (%) [1]: 61%
Population Fragmented Nuclei (%) [1]: 9%
Population Healthy Nuclei (%) [1]: 30%
Population Hoechst High Intensity Objects (%) [1]: 11%
Population Membrane Permeable-Phenotype (%) [1]: 9%
Population Mitochondria Different-Phenotype (%) [1]: 95%
Population Mitotic Cells (%) [1]: 38%
Population Normal (%) [1]: 88%
Population Pyknosed Nuclei (%) [1]: 60%
Population Tubulin-Different-Phenotype (%) [1]: 100%
Total Cell Count [1]: 225
Population Apoptotic (%) [2]: 52%
Population Fragmented Nuclei (%) [2]: 5%
Population Healthy Nuclei (%) [2]: 26%
Population Hoechst High Intensity Objects (%) [2]: 7%
Population Membrane Permeable-Phenotype (%) [2]: 8%
Population Mitochondria Different-Phenotype (%) [2]: 91%
Population Mitotic Cells (%) [2]: 47%
Population Normal (%) [2]: 92%
Population Pyknosed Nuclei (%) [2]: 68%
Population Tubulin-Different-Phenotype (%) [2]: 97%
Total Cell Count [2]: 140
Population Apoptotic (%) [3]: 88%
Population Healthy Nuclei (%) [3]: 6%
Population Hoechst High Intensity Objects (%) [3]: 18%
Population Membrane Permeable-Phenotype (%) [3]: 0%
Population Mitochondria Different-Phenotype (%) [3]: 93%
Population Mitotic Cells (%) [3]: 11%
Population Normal (%) [3]: 81%
Population Pyknosed Nuclei (%) [3]: 86%
Population Tubulin-Different-Phenotype (%) [3]: 43%
Total Cell Count [3]: 313
Population Apoptotic (%) [4]: 64%
Population Fragmented Nuclei (%) [4]: 7%
Population Healthy Nuclei (%) [4]: 5%
Population Hoechst High Intensity Objects (%) [4]: 5%
Population Membrane Permeable-Phenotype (%) [4]: 10%
Population Mitochondria Different-Phenotype (%) [4]: 90%
Population Mitotic Cells (%) [4]: 35%
Population Normal (%) [4]: 94%
Population Pyknosed Nuclei (%) [4]: 87%
Population Tubulin-Different-Phenotype (%) [4]: 40%
Total Cell Count [4]: 206
Population Apoptotic (%) [5]: 65%
Population Fragmented Nuclei (%) [5]: 8%
Population Healthy Nuclei (%) [5]: 28%
Population Hoechst High Intensity Objects (%) [5]: 14%
Population Membrane Permeable-Phenotype (%) [5]: 5%
Population Mitochondria Different-Phenotype (%) [5]: 94%
Population Mitotic Cells (%) [5]: 34%
Population Normal (%) [5]: 85%
Population Pyknosed Nuclei (%) [5]: 63%
Population Tubulin-Different-Phenotype (%) [5]: 91%
Total Cell Count [5]: 234
Population Apoptotic (%) [6]: 62%
Population Fragmented Nuclei (%) [6]: 9%
Population Healthy Nuclei (%) [6]: 40%
Population Hoechst High Intensity Objects (%) [6]: 5%
Population Membrane Permeable-Phenotype (%) [6]: 9%
Population Mitochondria Different-Phenotype (%) [6]: 89%
Population Mitotic Cells (%) [6]: 37%
Population Normal (%) [6]: 94%
Population Pyknosed Nuclei (%) [6]: 49%
Population Tubulin-Different-Phenotype (%) [6]: 96%
Total Cell Count [6]: 170
Population Apoptotic (%) [7]: 90%
Population Fragmented Nuclei (%) [7]: 14%
Population Healthy Nuclei (%) [7]: 2%
Population Hoechst High Intensity Objects (%) [7]: 22%
Population Membrane Permeable-Phenotype (%) [7]: 0%
Population Mitochondria Different-Phenotype (%) [7]: 100%
Population Mitotic Cells (%) [7]: 9%
Population Normal (%) [7]: 77%
Population Pyknosed Nuclei (%) [7]: 82%
Population Tubulin-Different-Phenotype (%) [7]: 28%
Total Cell Count [7]: 321
Population Apoptotic (%) [8]: 89%
Population Fragmented Nuclei (%) [8]: 11%
Population Healthy Nuclei (%) [8]: 15%
Population Hoechst High Intensity Objects (%) [8]: 8%
Population Membrane Permeable-Phenotype (%) [8]: 10%
Population Mitochondria Different-Phenotype (%) [8]: 40%
Population Mitotic Cells (%) [8]: 10%
Population Normal (%) [8]: 91%
Population Pyknosed Nuclei (%) [8]: 72%
Population Tubulin-Different-Phenotype (%) [8]: 70%
Total Cell Count [8]: 206
Population Apoptotic (%) [9]: 72%
Population Fragmented Nuclei (%) [9]: 13%
Population Healthy Nuclei (%) [9]: 39%
Population Hoechst High Intensity Objects (%) [9]: 15%
Population Membrane Permeable-Phenotype (%) [9]: 2%
Population Mitochondria Different-Phenotype (%) [9]: 85%
Population Mitotic Cells (%) [9]: 27%
Population Normal (%) [9]: 84%
Population Pyknosed Nuclei (%) [9]: 46%
Population Tubulin-Different-Phenotype (%) [9]: 95%
Total Cell Count [9]: 246
Population Apoptotic (%) [10]: 66%
Population Fragmented Nuclei (%) [10]: 7%
Population Healthy Nuclei (%) [10]: 55%
Population Hoechst High Intensity Objects (%) [10]: 7%
Population Membrane Permeable-Phenotype (%) [10]: 3%
Population Mitochondria Different-Phenotype (%) [10]: 81%
Population Mitotic Cells (%) [10]: 33%
Population Normal (%) [10]: 92%
Population Pyknosed Nuclei (%) [10]: 36%
Population Tubulin-Different-Phenotype (%) [10]: 96%
Total Cell Count [10]: 213
Population Apoptotic (%) [11]: 71%
Population Fragmented Nuclei (%) [11]: 22%
Population Healthy Nuclei (%) [11]: 2%
Population Hoechst High Intensity Objects (%) [11]: 17%
Population Membrane Permeable-Phenotype (%) [11]: 0%
Population Mitochondria Different-Phenotype (%) [11]: 100%
Population Mitotic Cells (%) [11]: 28%
Population Normal (%) [11]: 82%
Population Pyknosed Nuclei (%) [11]: 74%
Population Tubulin-Different-Phenotype (%) [11]: 57%
Total Cell Count [11]: 341
Population Apoptotic (%) [12]: 92%
Population Fragmented Nuclei (%) [12]: 23%
Population Healthy Nuclei (%) [12]: 26%
Population Hoechst High Intensity Objects (%) [12]: 7%
Population Membrane Permeable-Phenotype (%) [12]: 13%
Population Mitochondria Different-Phenotype (%) [12]: 64%
Population Mitotic Cells (%) [12]: 7%
Population Normal (%) [12]: 92%
Population Pyknosed Nuclei (%) [12]: 50%
Population Tubulin-Different-Phenotype (%) [12]: 91%
Total Cell Count [12]: 182
Population Apoptotic (%) (replicate 1): 30%
Population Fragmented Nuclei (%) (replicate 1): 5%
Population Healthy Nuclei (%) (replicate 1): 23%
Population Hoechst High Intensity Objects (%) (replicate 1): 12%
Population Membrane Permeable-Phenotype (%) (replicate 1): 0%
Population Mitochondria Different-Phenotype (%) (replicate 1): 74%
Population Mitotic Cells (%) (replicate 1): 69%
Population Normal (%) (replicate 1): 87%
Population Pyknosed Nuclei (%) (replicate 1): 71%
Population Tubulin-Different-Phenotype (%) (replicate 1): 3%
